Tn6 DDE FP = inhibitors of Tn6 peptide binding to human fibrin DD(E) | Fibrin DD(E) TRITC-Tn6 fluorescence polarization displacement | inhibition, % at 8.3 µM | 370,000 compounds, 0.21% hits;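 active means inhibition above a per-campaign cutoff: mean of compounds within control limits plus 3 SD, cut at about 15% in these data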
UHRF1 binding = UHRF1 methyl-DNA binding inhibition | Q96T88 | UHRF1 binding to methylated oligo, TR-FRET | inhibition, % at 4.4 µM | 370,000 compounds, 0.75% hits; in the data active means inhibition above about 21%;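 further: UHRF1 SRA domain binding a hemimethylated CpG hairpin DNA probe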
Target sequence (Q96T88 whole entry, looked up, the tested form may be a part): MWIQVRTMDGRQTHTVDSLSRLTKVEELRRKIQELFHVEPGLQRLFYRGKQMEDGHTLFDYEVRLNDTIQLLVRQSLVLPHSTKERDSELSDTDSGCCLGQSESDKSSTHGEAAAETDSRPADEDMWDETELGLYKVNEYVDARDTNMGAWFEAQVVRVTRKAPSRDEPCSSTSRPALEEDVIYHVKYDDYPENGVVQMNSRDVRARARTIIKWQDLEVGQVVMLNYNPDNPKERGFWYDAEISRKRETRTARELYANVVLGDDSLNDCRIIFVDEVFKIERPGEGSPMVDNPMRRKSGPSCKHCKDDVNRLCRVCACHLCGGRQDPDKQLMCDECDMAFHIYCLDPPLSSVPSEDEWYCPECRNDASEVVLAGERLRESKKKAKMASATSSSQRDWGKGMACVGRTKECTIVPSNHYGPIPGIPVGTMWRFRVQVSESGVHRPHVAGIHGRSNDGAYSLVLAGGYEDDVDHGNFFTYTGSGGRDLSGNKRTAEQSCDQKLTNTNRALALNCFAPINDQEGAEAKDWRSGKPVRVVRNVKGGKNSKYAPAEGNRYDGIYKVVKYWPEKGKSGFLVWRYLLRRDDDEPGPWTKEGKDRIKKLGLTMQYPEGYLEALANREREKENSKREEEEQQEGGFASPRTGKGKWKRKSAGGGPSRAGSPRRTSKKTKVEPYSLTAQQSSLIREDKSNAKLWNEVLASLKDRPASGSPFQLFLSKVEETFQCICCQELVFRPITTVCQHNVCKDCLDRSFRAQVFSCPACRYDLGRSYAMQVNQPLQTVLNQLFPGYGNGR
MBD2 inh = inhibitors of human MBD2 binding to methylated oligonucleotide. Q9UBB5. TR-FRET. inhibition, % at 4.4 µM. 370,000 compounds, 0.31% hits. AID 686964; in the data active means inhibition above about 13%
DDE Tn7 FP inh = DD(E)-Tn7 binding inhibition, primary FP screen | P02675 | inhibition, % at 8.3 µM | 370,000 compounds, 0.13% hits | FP displacement of FITC-Tn7 peptide from fibrin DD(E); 0% = median of compound wells per plate | AID 720508;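 active means inhibition above the mean of compounds falling within the control limits plus 3 SD of them, cut at about 14% in these data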
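Assay system: Human fibrin DD(E) protein | Medium: Tris buffer with calcium and detergent, pH 7.8 | Reagent: 0.1 µM fluorescent Tn7 | Compound dosing: Single point at 8.3 µM | Times: 10 min preincubation, 3 h with tracer, room temperature | Detection: Fluorescence polarization of the labelled Tn7 tracer | Controls: Aha-Tn7 high control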
LEDGF integ inh = blocks HIV-1 LEDGF/p75-dependent DNA integration | AID 743269 | inhibition, % at 3.7 µM | 370,000 compounds, 0.64% hits | TR-FRET IN-LEDGF/p75 DNA integration, Eu/Cy5;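 active means inhibition above the screen-wide mean plus 3 SD, cut at about 13% in these data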;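 further: signal is the Cy5 over europium emission ratio at 671 and 618 nm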
TDP2 inh = blocks human TDP2 phosphodiesterase activity; O95551; recombinant TDP2, T5PNP hydrolysis, p-nitrophenol absorbance 415 nm; inhibition, % at 12.8 µM; 370,000 compounds, 0.34% hits; AID 720702;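 active means inhibition above the mean of all tested compounds plus 3 SD, set per campaign, cut at about 25% in these data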
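test system = human TDP2 enzyme | input = TDP2 enzyme at 120 nM final | medium = 50 mM Tris-HCl pH 7.5 with Mg2+, KCl, DTT, BSA | also added = T5PNP substrate, 5 mM | times = 2 h at 37 °C | technique = epi absorbance | benchmarks = high control without enzyme, low control DMSO plus TDP2 | replication = each compound tested once, singlicate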
IN multimer act = HIV-1 integrase multimerization activation, counter-screen | activation, % at 7.7 µM | 2,000 compounds, 17% hits | TR-FRET HIV-1 integrase multimerization, biochemical | AID 1053131 | shares compounds with LEDGF integ inh; in the data active means activation above about 8.9%
TR-FRET interf = TR-FRET optical interference, LEDGF/p75 integration counter-screen; AID 1053135; 2,000 tested, under 10 active; TR-FRET optical interference counterscreen, HIV-1 IN multimerization; inhibition, % at 7.7 µM; shares compounds with LEDGF integ inh;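 active means inhibition above the mean over all tested compounds plus 3 SD, which no compound reached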
LEDGF integ conf = LEDGF/p75-dependent HIV-1 integration inhibition, confirmation. shares compounds with LEDGF integ inh. TR-FRET LEDGF/p75-dependent HIV-1 integration, biochemical. inhibition, % at 3.7 µM. 2,000 compounds, 36% hits. AID 1053136; in the data active means inhibition above about 14%
Hits are given with their value; – = inactive; · = no result given. In the library only some 1.9% were active in any assay of this set; here they are far more common.

SMILES	Tn6 DDE FP	UHRF1 binding	MBD2 inh	DDE Tn7 FP inh	LEDGF integ inh	TDP2 inh	IN multimer act	TR-FRET interf	LEDGF integ conf
O=C(CC1CC2CCC1C2)Nc1nc(-c2ccccn2)cs1 (centres undefined)	–	–	–	–	16	–	–	–	–
CCc1ccccc1N(CC(=O)N1CCCC1)S(C)(=O)=O	–	–	–	–	–	–	·	·	·
COC(=O)C1=C(C(C)=O)C(c2ccc(C)cc2)n2nnnc2N1 (centres undefined)	–	–	–	–	–	–	·	·	·
Cc1cccc[n+]1CCCCCCCCCC[n+]1ccccc1C	–	–	–	–	21	–	–	–	–
CCC(CC)NC(=O)Cc1ccc(S(=O)(=O)N2CCOCC2)s1	–	–	–	–	16	–	–	–	–
COc1cccc(NC(=O)c2cc(OC)c(OC)c(OC)c2Br)c1	–	–	–	–	14	–	–	–	–
COC1=C(NCc2ccc3c(c2)OCO3)C(=O)C(OC)=C(NCc2ccc3c(c2)OCO3)C1=O	–	–	–	–	13	–	–	–	–
O=C(NC(=S)N(CCc1ccccc1)CCc1ccccc1)c1ccco1	–	–	–	–	15	–	–	–	20
COc1ccc(CC(=O)NCCC(C)C)cc1S(=O)(=O)N1CCOCC1	–	–	–	–	89	–	–	–	–
O=c1c(O)c(-c2ccc(O)c(O)c2)oc2cc(O)cc(O)c12	–	–	–	–	89	–	41	–	88
COc1ccc(-c2csc3nc(C(C)(C)C)oc(=O)c23)cc1OC	–	–	–	–	16	–	–	–	–
C[C@@H]1[C@H](O)[C@@H](C)/C=C/C=C/C=C/C=C/C=C/C=C/C=C/[C@H](OC2O[C@H](C)[C@@H](O)[C@H](N)[C@@H]2O)C[C@@H]2O[C@](O)(C[C@@H](O)C[C@@H](O)[C@H](O)CC[C@@H](O)C[C@@H](O)CC(=O)O[C@H]1C)C[C@H](O)[C@H]2C(=O)O (some centres undefined)	–	–	–	–	32	–	–	–	78
COC(=O)c1cccc(NC(=O)Cn2nnc3ccccc32)c1	–	–	–	–	19	–	–	–	–
CN1CCC/C1=C/C=C1\SC(=S)NC1=O	–	–	–	–	18	–	17	–	–
O=c1cc(-c2ccc(O)c(O)c2)oc2cc(O)cc(O)c12	–	–	–	–	42	–	15	–	88
O=c1cc(CN2CCC(Cc3ccccc3)CC2)nc2sccn12	–	–	–	–	–	–	·	·	·
Cc1ccc(S(=O)(=O)N2CC3=C(c4ccccc4)CC4(C)C(=O)C(C)(C)CC4=C3C2)cc1 (centres undefined)	–	–	–	–	–	–	·	·	·
CCOc1ccc(NC(=S)N2CCC(C(=O)c3ccc(F)cc3)CC2)cc1	–	–	–	–	–	–	·	·	·
CC1(C(=O)NS(=O)(=O)C2CC2)CCN(C(=O)COc2ccc(Cl)cc2Cl)C1 (centres undefined)	–	–	–	–	14	–	–	–	–
CCN1C[C@@H]2[C@@H]3C(=O)N(C)C(=O)[C@@H]3[C@](Cc3ccccc3)(C1=O)N2C(=O)c1ccc(C)cc1	–	–	–	–	–	–	·	·	·
Cn1c(CN2CCOCC2)nnc1SCC(=O)Nc1cccc(C(F)(F)F)c1	–	–	–	–	–	–	·	·	·
COc1cc(CCCN2CCNC[C@H]2Cc2cccc3ccccc23)cc(OC)c1OC	–	–	–	–	44	–	–	–	–
CC1OC(Oc2c(-c3cc(O)c(O)c(O)c3)oc3cc(O)cc(O)c3c2=O)C(O)C(O)C1O (centres undefined)	–	–	–	–	39	–	41	–	53
O=c1c(-c2c(O)cc(O)c3c(=O)cc(-c4ccc(O)cc4)oc23)c(-c2ccc(O)cc2)oc2cc(O)cc(O)c12	–	–	–	–	25	–	40	–	50
COc1ccc(-c2c(-c3cc(OC)cc(OC)c3)n(C)c3ccc(-c4ccc(OC)nc4)cc23)cc1	–	–	–	–	19	–	–	–	–
SMILES	Tn6 DDE FP	UHRF1 binding	MBD2 inh	DDE Tn7 FP inh	LEDGF integ inh	TDP2 inh	IN multimer act	TR-FRET interf	LEDGF integ conf
O=C(COC(=O)c1ccc(O)cc1O)NC1CCS(=O)(=O)C1 (centres undefined)	–	–	–	–	–	–	·	·	·
COC(=O)C1=C(C)NC(=O)NC1c1ccc2c(c1)OCO2 (centres undefined)	–	–	–	–	–	–	·	·	·
O=C(Nc1nc(-c2ccco2)c(-c2ccco2)s1)c1ccc(F)cc1F	–	–	–	–	–	–	·	·	·
COc1cc(CCCN2CCNC[C@@H]2Cc2ccccc2)cc(OC)c1OC	–	–	–	–	–	–	·	·	·
Cc1ccc(NC2CCCN(C(=O)c3cn4cc(Cl)ccc4n3)C2)cc1C (centres undefined)	–	–	–	–	–	–	·	·	·
CCCc1cc(=O)[nH]c(SCC(=O)NCCCC(=O)OCC)n1	–	–	–	–	–	–	·	·	·
C[C@H](O)[C@@H]1C(=O)N2CCc3c([nH]c4c(-c5ccccc5)cccc34)[C@@H]2C[C@@H]1N(C)CC1CCCCC1	–	–	–	–	–	–	·	·	·
Cc1cccc2sc(N(CCCN(C)C)C(=O)c3sc4ccccc4c3Cl)nc12	–	–	–	–	–	–	·	·	·
O=C1NC(c2cccc(Br)c2)=N/C1=C\c1ccco1	–	–	–	–	21	–	–	–	–
O=C(C(=O)N1CCC(CNS(=O)(=O)c2ccc(F)cc2)CC1)c1cccs1	–	–	–	–	–	–	·	·	·
COc1cc(OC)c(C(=O)O/N=C(\N)c2cccc(C)c2)cc1OC	–	–	–	–	17	–	–	–	–
COc1c(-c2ccc(O)cc2)oc2cc(O)cc(O)c2c1=O	–	28	–	–	15	–	–	–	45
CCN(CCNC(=O)c1ccc(CSc2nc3ccncc3[nH]2)cc1)c1ccccc1	–	–	–	–	–	–	·	·	·

High-throughput results as filed in PubChem.
